From PubChem BioAssay AID2378 (NMMLSC, 2010)

Target: Cell division control protein 42 homolog (Homo sapiens) (UniProt P60953)
Assay: Cdc42 GTP Bmax and Kd shifts – biochemical, EDTA buffer, varying GTP, mechanism study for Ras-family GTPase inhibitor project, late-stage follow-up (AID 2378)
Details: GST-Cdc42 beads, BODIPY-GTP binding, flow cytometry
Summary of the method: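 Assay system: GST-Cdc42 on glutathione beads | Quantity: 4 µM GST-Cdc42 for bead loading | Doses: 10 µM compound, single dose | Times: 4 °C overnight capture, 2 min pre-incubation | Detection: Flow cytometry measurement of bead-associated BODIPY-GTP fluorescence | Read-out basis: GTP Bmax and Kd from one-site hyperbolic fit of specific binding | Benchmarks: DMSO vehicle reference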

Cell division control protein 42 homolog (Homo sapiens), sequence (P60953 whole entry, looked up): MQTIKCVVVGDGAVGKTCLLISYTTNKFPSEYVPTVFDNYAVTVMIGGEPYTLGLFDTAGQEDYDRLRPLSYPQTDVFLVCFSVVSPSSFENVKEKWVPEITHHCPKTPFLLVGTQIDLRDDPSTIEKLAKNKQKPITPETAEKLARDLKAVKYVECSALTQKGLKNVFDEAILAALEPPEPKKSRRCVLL

Bmax with compound (at 10 µM, stronger effect = lower value): 19800
Kd (measured here: GTP Kd with compound): 46.4 nM
Structure (SMILES): COc1ccc(C2CC(c3ccccc3)=NN2c2ccc(S(N)(=O)=O)cc2)cc1 (configuration not stated)
